How the values were obtained:
[1] = test system: Human immunodeficiency virus 1; assay: Antiviral activity against HIV1 NL4-3 harboring L10F/L24I/M46I/L63P/A71V/G73S/V82T amino acid substitution in protease encoding region infected in human MT4 cells assessed as inhibition of p24 Gag protein production selected at 5 uM of indinavir by ELISA; format: functional, organism-based; conditions: Human immunodeficiency virus 1, NL4-3, MT4
In short: (§1)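 HIV-1NL4-3 (500 TCID50s) was passaged in MT-4 cells, starting at 0.01–0.03 µM PI and raising the drug generally two- to threefold as virus propagated. Cell-free passage used day-7 supernatants. Variants were then tested in MT-4 cells (10^5/ml) with 100 TCID50s, with or without drug, at 37°C. Day-7 p24 Gag was read by chemiluminescent immunoassay; EC50 vs drug-free control; triplicate.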

[2] = test system: Human immunodeficiency virus 1; assay: Antiviral activity against HIV1 NL4-3 infected in human MT4 cells assessed as inhibition of p24 gag protein production by ELISA; format: functional, organism-based; conditions: Human immunodeficiency virus 1, NL4-3, MT4
In short: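 MT-4 cells (10^5/ml) were infected with 100 TCID50s of HIV-1 and cultured at 37°C with or without various drug concentrations. On day 7, supernatant p24 Gag was measured by automated chemiluminescent enzyme immunoassay. […] Assays were run in triplicate.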

[3] = test system: Human immunodeficiency virus 1; assay: Ratio of EC50 for HIV1 NL4-3 harboring L10F/M46I/I54V/V82A amino acid substitution in protease encoding region to EC50 for HIV1 NL4-3; format: functional
In short: (§2)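 MT-4 cells (10^5/ml) infected with 100 TCID50s of PI-selected HIV-1NL4-3 variants or the parental strain, with or without serial drug concentrations, at 37°C. Day 7 supernatant p24 Gag measured by chemiluminescent enzyme immunoassay. […] Triplicate. Ratio is variant EC50 over wild-type EC50.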

[4] = test system: Human immunodeficiency virus 1; assay: Antiviral activity against HIV1 NL4-3 harboring M46I/V82F/I84V amino acid substitution in protease encoding region infected in human MT4 cells assessed as inhibition of p24 Gag protein production selected at 5 uM of ritonavir by ELISA; format: functional, organism-based; conditions: Human immunodeficiency virus 1, NL4-3, MT4; in short: as §1
[5] = test system: Human immunodeficiency virus 1; assay: Ratio of EC50 for HIV1 NL4-3 harboring L10F/L24I/M46I/L63P/A71V/G73S/V82T amino acid substitution in protease encoding region to EC50 for HIV1 NL4-3; format: functional; in short: as §2
[6] = test system: Human immunodeficiency virus 1; assay: Ratio of EC50 for HIV1 A harboring L10I/I15V/E35D/N37E/K45R/I54V/L63P/A71V/V82T/L90M/I93L/C95F in protease encoding region to EC50 for HIV1 ERS104pre; format: functional
[7] = test system: Human immunodeficiency virus 1; assay: Ratio of EC50 for HIV1 NL4-3 harboring L10I/G48V/I54V/L90M amino acid substitution in protease encoding region to EC50 for HIV1 NL4-3; format: functional; in short: as §2
[8] = test system: Human immunodeficiency virus 1; assay: Ratio of EC50 for HIV1 NL4-3 harboring L10F/V32I/M46I/I54M//A71V/I84V amino acid substitution in protease encoding region to EC50 for HIV1 NL4-3; format: functional; in short: as §2
[9] = test system: Human immunodeficiency virus 1; assay: Antiviral activity against HIV1 B harboring L10I/I15V/E35D/N37E/K45R/I54V/L63P/A71V/V82T/L90M/I93L/C95F in protease encoding region infected in human PHA-PBC assessed as inhibition of p24 Gag protein production by ELISA; format: functional, organism-based; conditions: Human immunodeficiency virus 1, B
In short: (§3)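 Phytohemagglutinin-stimulated PBMs (10^6/ml) infected with 50 TCID50s of each primary isolate, cultured with or without drug in 10-fold serial dilutions. On day 7, supernatant p24 Gag was measured by automated chemiluminescent enzyme immunoassay. […] Triplicate.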

[10] = test system: Human immunodeficiency virus 1; assay: Antiviral activity against HIV1 NL4-3 harboring L10F/L33F/M46I/I47V/Q58E/V82I/I84V/I85V amino acid substitution in protease encoding region infected in human MT4 cells assessed as inhibition of p24 Gag protein production selected at 5 uM of GRL-02031 by ELISA; format: functional, organism-based; conditions: Human immunodeficiency virus 1, NL4-3, MT4
In short: (§4)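 Cell-free passage used day-7 supernatants. Variants were then tested in MT-4 cells (10^5/ml) with 100 TCID50s, with or without drug, at 37°C. Day-7 p24 Gag was read by chemiluminescent immunoassay; EC50 vs drug-free control; triplicate.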

[11] = test system: Human immunodeficiency virus 1; assay: Antiviral activity against HIV1 ERS104pre infected in human PHA-PBC assessed as inhibition of p24 Gag protein production by ELISA; format: functional, organism-based; conditions: Human immunodeficiency virus 1, ERS104pre
In short: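 Phytohemagglutinin-stimulated PBMs (10^6/ml) infected with 50 TCID50s of each primary isolate, cultured with or without drug in 10-fold serial dilutions. On day 7, supernatant p24 Gag was measured by automated chemiluminescent enzyme immunoassay. Triplicate.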

[12] = test system: Human immunodeficiency virus 1; assay: Ratio of EC50 for HIV1 NL4-3 harboring L10F/L33F/M46I/I47V/Q58E/V82I/I84V/I85V amino acid substitution in protease encoding region to EC50 for HIV1 NL4-3; format: functional; in short: as §2
[13] = Cytotoxicity against human MT2 cells by MTT assay; format: cell-based
[14] = test system: Human immunodeficiency virus 1; assay: Antiviral activity against HIV1 NL4-3 harboring L10F/D30N/K45I/A71V/T74S amino acid substitution in protease encoding region infected in human MT4 cells assessed as inhibition of p24 Gag protein production selected at 5 uM of nelfinavir by ELISA; format: functional, organism-based; conditions: Human immunodeficiency virus 1, NL4-3, MT4; in short: as §1
[15] = test system: Human immunodeficiency virus 1; assay: Ratio of EC50 for HIV1 B harboring L10I/I15V/E35D/N37E/K45R/I54V/L63P/A71V/V82T/L90M/I93L/C95F in protease encoding region to EC50 for HIV1 ERS104pre; format: functional
[16] = test system: Human immunodeficiency virus 1; assay: Antiviral activity against HIV1 G harboring L10I/V11I/T12E/I15V/L19I/R41K/M46L/L63P/A71T/V82A/L90M in protease encoding region infected in human PHA-PBC assessed as inhibition of p24 Gag protein production by ELISA; format: functional, organism-based; conditions: Human immunodeficiency virus 1, G; in short: as §3
[17] = test system: Human immunodeficiency virus; assay: Antiviral activity against HIV1 LAI infected in human MT2 cells after 7 days by MTT assay; format: functional, organism-based; conditions: Human immunodeficiency virus 1, LAI, MT2, 168 h
[18] = test system: Human immunodeficiency virus 1; assay: Ratio of EC50 for HIV1 MM harboring L10I/K43T/M46L/I54V/L63P/A71V/V82A/L90M/Q92K in protease encoding region infected to EC50 for HIV1 ERS104pre; format: functional
[19] = test system: Human immunodeficiency virus 1; assay: Antiviral activity against HIV1 NL4-3 harboring L23I/K43I/M46I/I50L/G51A/A71V amino acid substitution in protease encoding region infected in human MT4 cells assessed as inhibition of p24 Gag protein production selected at 1 uM of atazanavir by ELISA; format: functional, organism-based; conditions: Human immunodeficiency virus 1, NL4-3, MT4; in short: as §1
[20] = test system: Human immunodeficiency virus 1; assay: Antiviral activity against HIV1 NL4-3 harboring L10F/M46I/I54V/V82A amino acid substitution in protease encoding region infected in human MT4 cells assessed as inhibition of p24 Gag protein production selected at 1 uM of Lopinavir by ELISA; format: functional, organism-based; conditions: Human immunodeficiency virus 1, NL4-3, MT4; in short: as §4
[21] = test system: Human immunodeficiency virus 1; assay: Antiviral activity against HIV1 TM harboring L10I/K14R/R41K/M46L/I54V/L63P/A71V/V82A/L90M/I93L in protease encoding region infected in human PHA-PBC assessed as inhibition of p24 Gag protein production by ELISA; format: functional, organism-based; conditions: Human immunodeficiency virus 1, TM; in short: as §3

CC(C)(C)NC(=O)[C@@H]1C[C@@H]2CCCC[C@@H]2CN1C[C@@H](O)[C@H](Cc1ccccc1)NC(=O)[C@H](CC(N)=O)NC(=O)c1ccc2ccccc2n1
EC50 [1]: 22 nM | EC50 [2]: 8 nM | Ratio EC50 [3]: 4 | EC50 [4]: 10 nM | Ratio EC50 [5]: 3 | Ratio EC50 [6]: 11 | Ratio EC50 [7]: >125 | Ratio EC50 [8]: 2 | EC50 [9]: 300 nM | EC50 [10]: 8 nM | EC50 [11]: 9 nM | Ratio EC50 [12]: 1 | CC50 [13]: 9900 nM | EC50 [14]: 28 nM | Ratio EC50 [15]: 33 | EC50 [16]: 27 nM | EC50 [17]: 14 nM | Ratio EC50 [18]: 30 | EC50 [19]: 34 nM | EC50 [20]: 33 nM

CC(C)CN(C[C@@H](O)[C@H](Cc1ccccc1)NC(=O)O[C@H]1CCOC1)S(=O)(=O)c1ccc(N)cc1
EC50 [1]: 260 nM | EC50 [2]: 28 nM | Ratio EC50 [3]: 11 | EC50 [4]: 430 nM | Ratio EC50 [5]: 9 | Ratio EC50 [6]: 6 | Ratio EC50 [7]: 8 | Ratio EC50 [8]: >36 | EC50 [9]: 310 nM | EC50 [10]: 210 nM | Ratio EC50 [12]: 8 | CC50 [13]: > 100000 nM | EC50 [14]: 78 nM | Ratio EC50 [15]: 12 | EC50 [16]: 230 nM | EC50 [17]: 33 nM | Ratio EC50 [18]: 16 | EC50 [19]: 180 nM | EC50 [20]: 320 nM

CC(C)(C)NC(=O)[C@@H]1CN(Cc2cccnc2)CCN1C[C@@H](O)C[C@@H](Cc1ccccc1)C(=O)N[C@H]1c2ccccc2C[C@H]1O.O
EC50 [1]: > 1000 nM | EC50 [2]: 14 nM | Ratio EC50 [3]: >71 | EC50 [4]: 300 nM | Ratio EC50 [5]: >71 | Ratio EC50 [6]: >48 | Ratio EC50 [7]: >71 | Ratio EC50 [8]: 16 | EC50 [21]: > 1000 nM | EC50 [9]: > 1000 nM | EC50 [10]: 44 nM | Ratio EC50 [12]: 3 | EC50 [14]: 270 nM | Ratio EC50 [15]: >48 | EC50 [16]: 340 nM | EC50 [17]: 44 nM | Ratio EC50 [18]: >48 | EC50 [19]: 330 nM | EC50 [20]: > 1000 nM

COc1ccc(S(=O)(=O)N(C[C@@H]2CCC(=O)N2)C[C@@H](O)[C@H](Cc2ccccc2)NC(=O)O[C@@H]2C[C@@H]3CCO[C@@H]3C2)cc1
EC50 [1]: 47 nM | EC50 [2]: 23 nM | Ratio EC50 [3]: 2 | EC50 [4]: 77 nM | Ratio EC50 [5]: 2 | Ratio EC50 [6]: 1 | Ratio EC50 [7]: 6 | Ratio EC50 [8]: 2 | EC50 [21]: 26 nM | EC50 [9]: 29 nM | EC50 [10]: > 1000 nM | EC50 [11]: 27 nM | Ratio EC50 [12]: >43 | CC50 [13]: > 100000 nM | EC50 [14]: 36 nM | Ratio EC50 [15]: 1 | EC50 [16]: 28 nM | EC50 [17]: 28 nM | Ratio EC50 [18]: 2 | EC50 [19]: 33 nM | EC50 [20]: 38 nM

Cc1c(O)cccc1C(=O)N[C@@H](CSc1ccccc1)[C@H](O)CN1C[C@H]2CCCC[C@H]2C[C@H]1C(=O)NC(C)(C)C
EC50 [1]: 650 nM | Ratio EC50 [3]: 28 | EC50 [4]: 240 nM | Ratio EC50 [5]: 36 | Ratio EC50 [6]: 21 | Ratio EC50 [7]: 18 | Ratio EC50 [8]: 10 | EC50 [21]: > 1000 nM | EC50 [9]: > 1000 nM | EC50 [10]: 11 nM | EC50 [11]: 16 nM | Ratio EC50 [12]: 1 | EC50 [14]: > 1000 nM | Ratio EC50 [15]: >63 | EC50 [16]: 230 nM | EC50 [17]: 23 nM | Ratio EC50 [18]: >63 | EC50 [19]: 210 nM | EC50 [20]: 510 nM

— ChEMBL document CHEMBL1649117, “GRL-02031, a novel nonpeptidic protease inhibitor (PI) containing a stereochemically defined fused cyclopentanyltetrahydrofuran potent against multi-PI-resistant human immunodeficiency virus type 1 in vitro” (Antimicrob Agents Chemother, 2009)
